Test results: ChEMBL document CHEMBL3352559, “Synthesis and pharmacological investigation of aralkyl diamine derivatives as potential triple reuptake inhibitors” (Eur J Med Chem, 2014)

Assays:
[1] = target: T1, Sodium-dependent noradrenaline transporter (Homo sapiens, UniProt P23975); assay: Inhibition of [3H]-NE uptake in human norepinephrine transporter expressed in HEK293 cells by scintillation counting; assay type: cell-based
[2] = target: T2, Sodium-dependent serotonin transporter (Homo sapiens, UniProt P31645); assay: Inhibition of [3H]-serotonin uptake in human SERT expressed in HEK293 cells at 10 uM by scintillation counting; assay type: cell-based
Target sequence in this assay (P31645 whole entry, looked up): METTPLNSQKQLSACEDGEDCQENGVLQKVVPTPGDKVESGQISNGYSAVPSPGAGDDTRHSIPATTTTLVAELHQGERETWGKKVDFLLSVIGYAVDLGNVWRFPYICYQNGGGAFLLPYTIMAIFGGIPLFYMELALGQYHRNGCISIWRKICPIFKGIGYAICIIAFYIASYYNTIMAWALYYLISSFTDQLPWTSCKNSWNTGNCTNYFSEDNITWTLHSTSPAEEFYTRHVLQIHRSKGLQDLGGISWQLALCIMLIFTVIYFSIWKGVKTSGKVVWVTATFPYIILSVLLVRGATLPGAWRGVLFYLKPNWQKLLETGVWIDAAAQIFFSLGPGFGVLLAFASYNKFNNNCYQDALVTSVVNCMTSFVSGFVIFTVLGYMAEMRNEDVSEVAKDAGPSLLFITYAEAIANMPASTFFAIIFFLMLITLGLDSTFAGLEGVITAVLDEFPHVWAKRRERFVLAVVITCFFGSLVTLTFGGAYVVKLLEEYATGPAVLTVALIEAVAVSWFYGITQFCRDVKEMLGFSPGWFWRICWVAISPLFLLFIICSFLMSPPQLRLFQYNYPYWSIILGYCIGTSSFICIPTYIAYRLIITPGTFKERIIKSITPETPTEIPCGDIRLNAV

[3] = target: T3, Sodium-dependent dopamine transporter (Homo sapiens, UniProt Q01959); assay: Inhibition of [3H]-DA uptake in human dopamine transporter expressed in CHO cells at 10 uM by scintillation counting
T3 sequence (Q01959 whole entry): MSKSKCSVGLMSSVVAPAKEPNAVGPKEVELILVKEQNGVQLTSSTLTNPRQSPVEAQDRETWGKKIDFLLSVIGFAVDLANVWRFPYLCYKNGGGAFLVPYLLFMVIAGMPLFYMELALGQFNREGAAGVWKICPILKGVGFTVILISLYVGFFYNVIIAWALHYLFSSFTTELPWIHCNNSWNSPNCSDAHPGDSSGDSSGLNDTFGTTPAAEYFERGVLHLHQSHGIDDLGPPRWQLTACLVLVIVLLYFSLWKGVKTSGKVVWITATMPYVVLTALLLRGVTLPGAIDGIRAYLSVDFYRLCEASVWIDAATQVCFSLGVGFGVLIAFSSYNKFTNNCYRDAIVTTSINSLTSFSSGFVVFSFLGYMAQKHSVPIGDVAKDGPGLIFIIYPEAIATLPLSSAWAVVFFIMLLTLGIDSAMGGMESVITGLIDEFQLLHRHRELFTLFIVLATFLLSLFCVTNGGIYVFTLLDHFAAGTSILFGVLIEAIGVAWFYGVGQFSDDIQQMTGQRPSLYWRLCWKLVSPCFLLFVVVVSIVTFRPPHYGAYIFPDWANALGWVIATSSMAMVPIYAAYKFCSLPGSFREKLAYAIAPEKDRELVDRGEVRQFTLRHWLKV

[4] = target: T2, Sodium-dependent serotonin transporter; assay: Inhibition of [3H]-serotonin uptake in human SERT expressed in HEK293 cells by scintillation counting; assay type: cell-based
Target sequence in this assay (P31645 whole entry): as the sequence (P31645 whole entry, looked up) above

[5] = target: T3, Sodium-dependent dopamine transporter; assay: Inhibition of [3H]-DA uptake in human dopamine transporter expressed in HEK293 cells by scintillation counting; assay type: cell-based
[6] = target: T1, Sodium-dependent noradrenaline transporter; assay: Inhibition of [3H]-NE uptake in human norepinephrine transporter expressed in HEK293 cells at 10 uM by scintillation counting; assay type: cell-based
Rattus norvegicus [7] = assay: Toxicity in rat assessed as effect on locomotion at 30 mg/kg, po after 60 mins by spontaneous locomotor test; assay type: organism-based; design: dose 30 mg/kg, route oral; conditions: in vivo, 1 h
Outline: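 Rats were dosed PO. 60 min later each was placed alone in an unfamiliar 40 cm × 40 cm × 50 cm plastic cage under dim light and sound attenuation. Spontaneous activity was monitored automatically at 5 min intervals for up to 30 min. Results are mean ± SEM versus vehicle.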

Rattus norvegicus [8] = assay: Antidepressant activity in rat assessed as reduction in immobility time at 30 mg/kg, po by forced swimming test relative to control; assay type: functional
Outline: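 Male rats were dosed PO with vehicle or compound. After 1 h each rat was placed in a clear glass cylinder (40 cm tall × 18 cm diameter) holding water at 25 ± 1 °C, 15 cm deep. Immobility time was recorded over a 6 min trial and compared with vehicle. Significant main effects were followed by Fisher's post hoc test.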

Rattus norvegicus [9] = assay: Antidepressant activity in po dosed rat assessed as reduction in immobility time by forced swimming test; assay type: functional, organism-based
Outline: (§1)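 Male rats dosed orally at 5, 10 or 20 mg/kg alongside vehicle and venlafaxine 30 mg/kg PO groups. 1 h post-dose, each rat placed in a glass cylinder (40 cm × 18 cm) holding 15 cm of 25 ± 1 °C water. Immobility time recorded over a 6 min trial; significant main effects followed by post hoc Fisher's test.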

Rattus norvegicus [10] = assay: Antidepressant activity in rat assessed as reduction in immobility time at 5 mg/kg, po by forced swimming test relative to control; assay type: functional; outline: as §1
Rattus norvegicus [11] = assay: Antidepressant activity in rat assessed as reduction in immobility time at 10 mg/kg, po by forced swimming test relative to control; assay type: functional; outline: as §1
Rattus norvegicus [12] = assay: Antidepressant activity in rat assessed as reduction in immobility time at 20 mg/kg, po by forced swimming test relative to control; assay type: functional; outline: as §1
Rattus norvegicus [13] = assay: Toxicity in rat assessed as effect on locomotion at 20 mg/kg, po after 60 mins by spontaneous locomotor test; assay type: organism-based; design: dose 20 mg/kg, route oral; conditions: in vivo, 1 h
Outline: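 Rats dosed orally at 20 mg/kg, with vehicle and venlafaxine 30 mg/kg PO as controls; 60 min later placed singly in novel 40×40×50 cm cages under dim light with sound attenuation; activity recorded automatically in 5 min bins over 30 min; mean ± SEM.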

T1 sequence (P23975 whole entry): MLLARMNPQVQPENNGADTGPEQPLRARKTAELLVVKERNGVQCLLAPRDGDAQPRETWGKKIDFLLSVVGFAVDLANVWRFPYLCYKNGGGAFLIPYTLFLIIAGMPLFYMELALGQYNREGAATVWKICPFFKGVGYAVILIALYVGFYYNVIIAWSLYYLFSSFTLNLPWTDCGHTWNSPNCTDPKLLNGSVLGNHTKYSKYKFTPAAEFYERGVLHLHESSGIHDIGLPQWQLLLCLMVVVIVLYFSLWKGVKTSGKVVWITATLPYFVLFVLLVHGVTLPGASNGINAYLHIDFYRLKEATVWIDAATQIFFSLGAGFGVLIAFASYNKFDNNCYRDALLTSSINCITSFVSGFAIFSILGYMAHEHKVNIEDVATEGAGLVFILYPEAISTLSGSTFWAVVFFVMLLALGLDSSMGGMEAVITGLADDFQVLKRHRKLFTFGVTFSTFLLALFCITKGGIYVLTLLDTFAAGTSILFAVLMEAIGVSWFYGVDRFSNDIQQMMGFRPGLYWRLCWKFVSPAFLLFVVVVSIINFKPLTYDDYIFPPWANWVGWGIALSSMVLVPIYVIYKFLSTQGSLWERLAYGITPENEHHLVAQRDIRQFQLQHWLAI

Row | IC50 [1] [nM] | inhibition [2] [%] | inhibition [3] [%] | IC50 [4] [nM] | inhibition [6] [%] | SMILES | further results
1 | 374 |  |  | 338 |  | COc1ccc2cc(C(CCN(C)C)N3CCCC3)ccc2c1Cl (centres undefined) | IC50 [5]: 8190 nM
2 |  | 62.7 | 40.1 |  | 87.6 | CN(C)CCC(c1ccc(F)cc1)N1CCCCC1 (centres undefined) | 
3 |  | 70.2 | 46.6 |  | 68.9 | CN(C)CCC(c1ccc(F)cc1)N1CCCC1 (centres undefined) | 
4 |  | 35.6 | 3.4 |  | 50.6 | CN(CCC(c1ccc(Cl)c(Cl)c1)N1CCOCC1)Cc1ccccc1 (centres undefined) | 
5 | 136 | 76.5 |  |  |  | CCN(CC)CCC(c1ccc(Cl)c(Cl)c1)N1CCCC1 (centres undefined) | IC50 [5]: 363 nM
6 | 428 |  | 80.1 | 399 |  | CN(C)CCC(c1ccc(Cl)c(Cl)c1)N1CCNCC1 (centres undefined) | 
7 |  | 58.5 | 35.7 |  | 52.5 | CN(C)CCC(c1ccc(Cl)cc1)N1CCOCC1 (centres undefined) | 
8 | 206 |  |  | 501 |  | CN(C)CCC(c1ccc(Cl)c(Cl)c1)N1CCCC1 (centres undefined) | IC50 [5]: 357 nM; inhibition (Rattus norvegicus [9]): Dose-dependent effect; inhibition in vivo at 5 mg/kg (Rattus norvegicus [10]): 18%; inhibition in vivo at 10 mg/kg (Rattus norvegicus [11]): 25%; inhibition in vivo at 20 mg/kg (Rattus norvegicus [12]): 36%; Activity (Rattus norvegicus [13]): Non-toxic
9 |  | 50.7 | 6.4 |  | 74.2 | CN(C)CCC(c1ccc(F)cc1)N1CCOCC1 (centres undefined) | 
10 |  | 25.9 | 22.9 |  | 29.3 | COc1ccc(C(CCN(C)C)N2CCOCC2)cc1 (centres undefined) | 
11 |  | 39.2 | 25.8 |  | 40.4 | Cc1ccc(C(CCN(C)C)N2CCOCC2)cc1 (centres undefined) | 
12 | 634 |  |  | 546 |  | CN(C)CCC(c1ccc(Cl)c(Cl)c1)N1CCCCC1 (centres undefined) | IC50 [5]: 602 nM

Second part, the compound before the results:

Row | SMILES | IC50 [1] [nM] | inhibition [2] [%] | inhibition [3] [%] | IC50 [4] [nM] | inhibition [6] [%] | further results
13 | CNCCC(c1ccc(F)cc1F)N1CCOCC1 (centres undefined) | 328 | 86.1 | 42 |  |  | 
14 | C1=C(Cc2ccccc2)CCN(CCC(c2csc3ccccc23)N2CCCCC2)C1 (centres undefined) |  |  | 77.4 | 905 | 52.7 | 
15 | CN(C)CCC(c1csc2ccccc12)N1CCCC1 (centres undefined) | 250 |  |  | 425 |  | IC50 [5]: 986 nM
16 | CCOC(=O)C1CCCN(C(CCN2CCOCC2)c2ccc(Cl)c(Cl)c2)C1 (centres undefined) |  | 34.9 | 36.6 |  | 19 | 
17 | CN(C)CCC(c1ccc(C(F)(F)F)cc1)N1CCOCC1 (centres undefined) |  | 46.2 | 8.5 |  | 83.2 | 
18 | COc1ccc(C(CN(C)C)C2(O)CCCCC2)cc1 (centres undefined) [VENLAFAXINE] |  |  |  |  |  | Activity (Rattus norvegicus [7]): Toxic; inhibition in vivo at 30 mg/kg (Rattus norvegicus [8]): 14%
19 | C1=C(Cc2ccccc2)CCN(CCC(c2csc3ccccc23)N2CCOCC2)C1 (centres undefined) |  | 65.4 |  |  | 79.1 | IC50 [5]: 852 nM
20 | CN(C)CCC(c1ccc(C(F)(F)F)cc1)N1CCCC1 (centres undefined) |  | 57.6 | 37.1 |  | 77.4 | 
21 | CN(C)CCC(c1csc2ccccc12)N1CCOCC1 (centres undefined) | 2540 |  | 56.8 | 1190 |  | 
22 | CN(CCC(c1cc2ccccc2s1)N1CCOCC1)Cc1ccccc1 (centres undefined) |  | 30.3 | 41.9 |  | 37.8 | 
23 | CN(C)CCC(c1cc2ccccc2s1)N1CCCC1 (centres undefined) | 495 |  |  | 401 |  | IC50 [5]: 863 nM
24 | Clc1ccc(C(CCN2CC=C(Cc3ccccc3)CC2)N2CCCC2)cc1Cl (centres undefined) | 426 | 79.1 |  |  |  | IC50 [5]: 291 nM
25 | Clc1ccc(C(CCN2CCOCC2)N2CCOCC2)cc1Cl (centres undefined) |  | 73.8 | 54.4 |  | 4.9 | 
26 | CN(CCC(c1ccc(F)cc1F)N1CCOCC1)Cc1ccccc1 (centres undefined) |  | 24.1 | 46.2 |  | 5.3 | 
27 | Clc1ccc(C(CCN2CCCCC2)N2CCOCC2)cc1Cl (centres undefined) |  | 59.9 | 68.1 |  | 74 | 
28 | COc1ccc2cc(C(CCN(C)Cc3ccccc3)N3CCOCC3)ccc2c1Cl (centres undefined) |  | 47.3 | 2.5 |  | 49.5 | 
29 | C1=C(Cc2ccccc2)CCN(CCC(c2csc3ccccc23)N2CCCC2)C1 (centres undefined) | 157 |  |  | 621 |  | IC50 [5]: 325 nM
30 | CN(C)CCC(c1ccc(F)cc1F)N1CCOCC1 (centres undefined) |  | 55.6 | 50.7 |  | 19.4 | 
31 | CN(C)CCC(c1cc2ccccc2s1)N1CCOCC1 (centres undefined) | 1460 |  | 66.8 | 449 |  | 
32 | Clc1ccc(C(CCN2CCOCC2)N2CCCC2)cc1Cl (centres undefined) | 68.9 |  |  | 389 |  | IC50 [5]: 238 nM; inhibition (Rattus norvegicus [9]): Dose-dependent effect; inhibition in vivo at 5 mg/kg (Rattus norvegicus [10]): 12%; inhibition in vivo at 10 mg/kg (Rattus norvegicus [11]): 17%; inhibition in vivo at 20 mg/kg (Rattus norvegicus [12]): 34%; Activity (Rattus norvegicus [13]): Non-toxic
33 | C1=C(Cc2ccccc2)CCN(CCC(c2csc3ccccc23)N2CCNCC2)C1 (centres undefined) | 635 | 73.9 | 83.9 |  |  | 
34 | COc1ccc2cc(C(CCN3CC=C(Cc4ccccc4)CC3)N3CCCC3)ccc2c1Cl (centres undefined) |  | 79.9 | 79.5 |  | 73.5 | 
35 | CC1CCCN(C(CCN2CCOCC2)c2ccc(Cl)c(Cl)c2)C1 (centres undefined) |  | 30.5 | 54.3 |  | 35.3 | 
